We go through one molecule from ChEMBL document CHEMBL1158578, “Phloroglucinols from the argentine ferns Elaphoglossum gayanum and E. piloselloides” (2010).

Each structure is given as a SMILES string.

Holding throughout (assay type): functional
Assay [1] concerns Biomphalaria peregrina. The assay can be described thus: Molluscicidal activity against Biomphalaria peregrina after 24 hrs. In a few lines:
(§1)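 Snails (Biomphalaria peregrina) exposed for 24 h to test samples at 50, 20, 10, 5 and 2.5 ppm, with 21 snails per concentration. Mortality was recorded as a percentage. LD50 and LD90 were calculated from the mortality data by probit analysis. CuSO4 at 10 ppm served as the positive control, alongside an untreated control.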

Assay [2] deals with Biomphalaria peregrina. Nature of the assay: Molluscicidal activity against Biomphalaria peregrina assessed as mortality at 10 ppm after 24 hrs. In short, it runs like this: as §1
Assay [3] has as its system Biomphalaria peregrina. The assay can be described thus: Molluscicidal activity against Biomphalaria peregrina assessed as mortality at 2.5 ppm after 24 hrs. In a few lines: as §1
For assay [4], the system named is Biomphalaria peregrina. The assay can be described thus: Molluscicidal activity against Biomphalaria peregrina assessed as mortality at 5 ppm after 24 hrs. In short, it runs like this:
as §1

In turn, `CCCC(=O)C1=C(O)C(C)(CC=C(C)C)C(O)=C(Cc2c(O)c(O)cc(OC)c2C(=O)CCC)C1=O` (stereo not given) [ELAPHOPILOSIN D] had an LD90 in assay [1] of 22.8 µM. Also, the LC50 in assay [1] (Biomphalaria peregrina, 24 h, read-out: LD50 (the source's name)) worked out at 14.4 µM. The Activity was 81% in assay [2], 10% in assay [3] and 24% in assay [4].
